The source made the active and inactive calls. The rule behind the calls is not given here.
Key:
Hepatitis C virus [1] = assay: Antiviral activity against Hepatitis C virus genotype 1a infected in human HuH7-SG cells after 3 days by RT-PCR analysis; assay type: functional, organism-based, Hepacivirus hominis; conditions: subtype 1a, Huh-7, 72 h
[2] = Binding affinity to Hepatitis C virus genotype 6a NS5B by surface plasmon resonance analysis; parameters: species or system Hepatitis C virus subtype 6a
Outline: (§1)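 Surface plasmon resonance binding to NS5B polymerase of the stated genotype; association and dissociation rate constants measured, from which Kd and residence half-life were derived; median Kd reported.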

Hepatitis C virus [3] = assay: Antiviral activity against Hepatitis C virus genotype 1a infected in human HuH7 by transient replicon assay; assay type: functional, organism-based, Hepacivirus hominis; conditions: subtype 1a, Huh-7
Outline: (§2)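 Transient replicon assay using chimeric replicons whose NS5B region is derived from patient isolates of the stated genotype.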

Hepatitis C virus [4] = assay: Antiviral activity against Hepatitis C virus genotype 1b infected in human HuH7 assessed as suppression of formation of resistant colonies at 1.5 uM preincubated for 2 weeks followed by 3 week rebound phase by RT-PCR analysis; assay type: functional, organism-based; conditions: Hepacivirus hominis, Huh-7
Outline: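 Huh7-Luc genotype 1b replicon cells were incubated for 14 days with the NNI alone (up to 3.75 μM), with TMC435 alone, or with both. A 3-week rebound phase without inhibitor followed, tracking replicon RNA clearance. A parallel colony formation run exposed the cells for 2−3 weeks and scored resistant colonies.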

[5] = Inhibition of His6-tagged Hepatitis C virus Con 1b NS5B delta21 RNA dependent RNA polymerase expressed in Escherichia coli Rosetta 2 (DE3) after 2 hrs by primer-dependent transcription assay in presence of 5'-biotinylated rG13 primer
Hepatitis C virus [6] = assay: Antiviral activity against Hepatitis C virus harboring NS5B M423T mutant infected in human HuH7 by luciferase reporter gene assay; assay type: functional, organism-based; conditions: Hepacivirus hominis; Huh-7
Homo sapiens [7] = assay: Toxicity in HCV genotype 1-infected patient assessed as gastrointestinal side-effects at 500 to 1000 mg, po bid for 5 days followed by morning dose on day 6; assay type: organism-based; conditions: in vivo, 120 h
Outline: (§3)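 HCV genotype 1-infected patients given oral b.i.d. doses of 500 or 1000 mg for 5 days plus a morning dose on day 6, in hydroxypropyl-β-cyclodextrin vehicle; adverse events with grading, laboratory parameters, vital signs, food consumption, appetite and ECG monitored.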

[8] = Selectivity ratio of EC50 for Hepatitis C virus genotype 2b to EC50 for wild-type Hepatitis C virus Con 1b; assay type: functional
Outline: (§4)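 Transient replicon assay using chimeric replicons carrying NS5B from genotype 2a or 2b patient isolates. EC50 was compared with that against the genotype 1b replicon.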

Hepatitis C virus [9] = assay: Antiviral activity against Hepatitis C virus genotype 1a infected in human assessed as log10 reduction in HCV RNA level at 500 mg, po bid for 5 days followed by morning dose on day 6 relative to control; assay type: functional, Hepacivirus hominis, subtype 1a
Outline: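 Oral b.i.d. dosing of HCV genotype 1-infected patients at 500 mg or 1000 mg for 5 days, plus a morning dose on day 6, in hydroxypropyl-β-cyclodextrin vehicle. Read-out was the median maximum decrease in plasma HCV RNA from baseline (log10), using patients with HCV RNA data available up to Day 6.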

Hepatitis C virus [10] = assay: Antiviral activity against Hepatitis C virus harboring […] D168V mutant infected in human HuH7 by luciferase reporter gene assay; assay type: functional, organism-based; conditions: Hepacivirus hominis; Huh-7
[11] = Selectivity ratio of EC50 for Hepatitis C virus genotype 2a to EC50 for wild-type Hepatitis C virus Con 1b; assay type: functional; outline: as §4
Plasma = assay: Fraction unbound in human plasma; assay type: ADME, cell-free
Hepatitis C virus [12] = assay: Antiviral activity against Hepatitis C virus genotype 1b harboring NS5B NNI-1 site V494A mutant infected in human HuH7 by luciferase reporter gene assay relative to wild-type HCV genotype 1b; assay type: functional, Hepacivirus hominis, Huh-7
Hepatitis C virus [13] = assay: Antiviral activity against Hepatitis C virus genotype 1a infected in human assessed as reduction in plasma HCV RNA level administered for 10 days measured on day 11; assay type: functional, organism-based; conditions: Hepacivirus hominis, subtype 1a
Outline: (§5)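 HCV genotype 1a- and 1b-infected patients received oral 1000 mg b.i.d. together with an NS3/4A protease inhibitor at 150 mg q.d. for 10 days. The read-out was the median decrease in plasma HCV RNA (log10 IU/mL) at day 11.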

Rattus norvegicus = assay: Toxicity in rat assessed as decrease in body weight at 1000 mg/kg/day after 5 days; assay type: organism-based; conditions: in vivo, 120 h
Hepatitis C virus [14] = assay: Antiviral activity against Hepatitis C virus harboring NS5B M414T mutant infected in human HuH7 by luciferase reporter gene assay; assay type: functional, organism-based; conditions: Hepacivirus hominis; Huh-7
Hepatitis C virus [15] = assay: Antiviral activity against Hepatitis C virus genotype 4a infected in human HuH7 by transient replicon assay; assay type: functional, organism-based, Hepacivirus hominis; conditions: Huh-7; outline: as §2
Homo sapiens [16] = assay: Toxicity in HCV genotype 1-infected patient assessed as grade-4 adverse events at 500 to 1000 mg, po bid for 5 days followed by morning dose on day 6; assay type: organism-based; conditions: in vivo, 120 h; outline: as §3
[17] = Binding affinity to Hepatitis C virus genotype 2b NS5B by surface plasmon resonance analysis; parameters: species or system Hepatitis C virus subtype 2b; outline: as §1
[18] = Cytotoxicity against human HuH7 cells; assay type: cell-based, Huh-7
Hepatitis C virus [19] = assay: Antiviral activity against Hepatitis C virus genotype 1b infected in human HuH7 assessed as clearance of replicon cells at 3.75 uM preincubated for 2 weeks followed by 3 week rebound phase by RT-PCR analysis; assay type: functional, organism-based; conditions: Hepacivirus hominis, Huh-7
Outline: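 Clearance-and-rebound test in Huh7-Luc genotype 1b replicon cells. Cells were incubated with inhibitor (3.75 μM alone) for 14 days, then held for a 3-week rebound phase without inhibitor. Replicon RNA was followed for clearance and rebound.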

Homo sapiens [20] = assay: Toxicity in human assessed as effect on ECG profile at 300 to 1250 mg, po bid for 5 days followed by morning dose on day 6; assay type: organism-based; conditions: in vivo, 120 h
Outline: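 Healthy volunteers given oral b.i.d. doses of 300, 1000 or 1250 mg for 5 days plus a morning dose on day 6, in hydroxypropyl-β-cyclodextrin vehicle; adverse events, laboratory parameters, vital signs, food consumption, appetite, ECG and plasma 4-β-hydroxycholesterol (CYP3A4 induction marker) monitored.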

Hepatitis C virus [21] = assay: Antiviral activity against Hepatitis C virus harboring […] R155K mutant infected in human HuH7 by luciferase reporter gene assay; assay type: functional, organism-based; conditions: Hepacivirus hominis; Huh-7
Hepatitis C virus [22] = assay: Antiviral activity against Hepatitis C virus genotype 1b infected in human assessed as reduction in plasma HCV RNA level administered for 10 days measured on day 11; assay type: functional, organism-based; conditions: Hepacivirus hominis; outline: as §5
Homo sapiens [23] = assay: Toxicity in human assessed as gastrointestinal side-effects at 300 to 1250 mg, po bid for 5 days followed by morning dose on day 6; assay type: organism-based; conditions: in vivo, 120 h
Outline: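 Oral b.i.d. dosing for 5 days plus a single morning dose on day 6, in a hydroxypropyl-β-cyclodextrin vehicle. Healthy volunteers received 300, 1000 or 1250 mg; HCV genotype 1-infected patients received 500 or 1000 mg. Monitoring covered adverse events graded by severity, laboratory parameters, vital signs, food consumption, appetite and ECG.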

[24] = test system: Hepatitis C virus subtype 1b
[25] = Binding affinity to Hepatitis C virus genotype 5a NS5B by surface plasmon resonance analysis; parameters: species or system Hepatitis C virus subtype 5a; outline: as §1
Hepatitis C virus [26] = assay: Antiviral activity against Hepatitis C virus genotype 3a infected in human HuH7 by transient replicon assay; assay type: functional, organism-based, Hepacivirus hominis; conditions: Huh-7; outline: as §2

Question: With COc1ccc2c(c1)C=C1Cn3c-2c(C2CCCCC2)c2ccc(cc23)C(=O)NS(=O)(=O)N(C)CCOCCN(C)C1=O [TMC-647055] as the molecule, how does the EC50 (Hepatitis C virus [1]) read?
Answer: 166 nM

Question: What about the Kd [2] of the same molecule?
Answer: 30 nM

Question: And the EC50 (Hepatitis C virus [3])?
Answer: 48 nM

Question: What about the Activity (Hepatitis C virus [4]) of the same molecule?
Answer: Active

Question: And the IC50 [5]?
Answer: 34 nM

Question: What about the Activity (Hepatitis C virus [6]) of the same molecule?
Answer: Active

Question: And the Activity (Homo sapiens [7])?
Answer: Toxic

Question: What about the “Ratio EC50” value [8] of the same molecule?
Answer: >200

Question: And the FC (Hepatitis C virus [9])?
Answer: 1.4

Question: What about the Activity (Hepatitis C virus [10]) of the same molecule?
Answer: Active

Question: What about the “Ratio EC50” value [11] of the same molecule?
Answer: >200

Question: What about the Fu (Plasma) of the same molecule?
Answer: 0.3%

Question: And the “fold change (FC)” value (Hepatitis C virus [12])?
Answer: 3

Question: What about the Activity (Hepatitis C virus [13]) of the same molecule?
Answer: Active

Question: What about the Activity (Rattus norvegicus) of the same molecule?
Answer: Toxic

Question: And the Activity (Hepatitis C virus [14])?
Answer: Active

Question: And the EC50 (Hepatitis C virus [15])?
Answer: 97 nM

Question: And the Activity (Homo sapiens [16])?
Answer: Non-toxic

Question: What about the Kd [17] of the same molecule?
Answer: 880 nM

Question: What about the CC50 [18] of the same molecule?
Answer: 42.1 µM

Question: And the Activity (Hepatitis C virus [19])?
Answer: inactive

Question: What about the Activity (Homo sapiens [20]) of the same molecule?
Answer: Non-toxic

Question: And the Activity (Hepatitis C virus [21])?
Answer: Active

Question: What about the Activity (Hepatitis C virus [22]) of the same molecule?
Answer: Active

Question: And the Activity (Homo sapiens [23])?
Answer: Toxic

Question: And the T1/2 [24]?
Answer: 2.17 h

Question: And the Kd [25]?
Answer: 21 nM

Question: What about the EC50 (Hepatitis C virus [26]) of the same molecule?
Answer: 88 nM
